Source: ChEMBL document CHEMBL3526095, “Characterization of the in vitro and in vivo metabolism and disposition and cytochrome P450 inhibition/induction profile of saxagliptin in human” (Drug Metab Dispos, 2012)

Key:
[1] = Drug metabolism in human assessed as drug excretion in feces at 50 mg, po after 96 to 144 hrs by liquid scintillation counting; type: ADME, organism-based; details: in vivo
In short: (§1)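 Healthy males received a single 50-mg oral [14C]saxagliptin solution (91.5 µCi) after a 10-h fast. Urine collected 0–12 h, 12–24 h, then at 24-h intervals to 168 h; feces collected at 24-h intervals. Radioactivity counted by LSC: urine directly, feces as ~20% w/w homogenate combusted before counting. Result expressed as % of actual dose, based on syringe weights.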

[2] = Drug metabolism in human assessed as drug excretion in urine at 50 mg, po after 48 to 168 hrs by liquid scintillation counting; type: ADME, organism-based; details: in vivo; in short: as §1
[3] = Drug metabolism in human assessed as total drug excretion in feces at 50 mg, po up to 144 hrs by liquid scintillation counting; type: ADME, organism-based; details: in vivo; in short: as §1
[4] = Drug metabolism in human assessed as total drug excretion in urine at 50 mg, po up to 168 hrs by liquid scintillation counting; type: ADME, organism-based; details: in vivo; in short: as §1
[5] = Drug metabolism in human assessed as drug excretion in feces at 50 mg, po after 48 to 72 hrs by liquid scintillation counting; type: ADME, organism-based; details: in vivo; in short: as §1
Liver microsome [6] = assay: Drug metabolism in human liver microsomes assessed as formation of 5-hydroxy saxagliptin at 1 uM after 30 mins by LC-MS/MS analysis in presence of ketoconazole and troleandomycin
[7] = Drug metabolism in human assessed as drug excretion in feces at 50 mg, po up to 24 hrs by liquid scintillation counting; type: ADME, organism-based; details: in vivo; in short: as §1
[8] = Drug metabolism in human assessed as drug excretion in feces at 50 mg, po after 72 to 96 hrs by liquid scintillation counting; type: ADME, organism-based; details: in vivo; in short: as §1
Liver microsome [9] = assay: Drug metabolism in human liver microsomes assessed as formation of mono-hydroxylated metabolite at 10 uM after 1 hr by LC-MS/MS analysis in presence of NADPH; type: ADME
In short: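 Pooled HLM at 1 mg/ml protein, incubated with 10 µM [14C]saxagliptin and 1 mM NADPH in 100 mM phosphate buffer pH 7.4 at 37°C for 60 min. Quenched with ice-cold acetonitrile; supernatant analysed by LC-MS/MS and off-line radioanalysis.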

[10] = Drug metabolism in human assessed as drug excretion in feces at 50 mg, po after 24 to 48 hrs by liquid scintillation counting; type: ADME, organism-based; details: in vivo; in short: as §1
Liver microsome [11] = assay: Drug metabolism in human liver microsomes assessed as formation of 5-hydroxy saxagliptin at 10 uM after 1 hr by LC-MS/MS analysis in absence of NADPH; type: ADME
[12] = Drug metabolism in human assessed as drug excretion in urine at 50 mg, po after 12 to 24 hrs by liquid scintillation counting; type: ADME, organism-based; details: in vivo; in short: as §1
[13] = Drug metabolism in human assessed as drug excretion in urine at 50 mg, po up to 12 hrs by liquid scintillation counting; type: ADME, organism-based; details: in vivo; in short: as §1
Liver microsome [14] = assay: Drug metabolism in human liver microsomes assessed as formation of 5-hydroxy saxagliptin at 10 uM after 30 mins by LC-MS/MS analysis in presence of 1-aminobenzotriazole
[15] = Drug metabolism in human assessed as drug excretion in urine at 50 mg, po after 24 to 48 hrs by liquid scintillation counting; type: ADME, organism-based; details: in vivo; in short: as §1
[16] = substrate: N#C[C@@H]1C[C@@H]2C[C@@H]2N1C(=O)[C@@H](N)C12CC3CC(CC(O)(C3)C1)C2; assay: Drug metabolism in assessed as human CYP3A5-mediated formation of 5-hydroxy saxagliptin Michaelis-Menten kinetic analysis; type: ADME
In short: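 M2 formation kinetics measured in triplicate at twelve saxagliptin concentrations from 1 to 800 µM. Enzyme source was pooled HLM (0.25 mg/ml, 30 min, 37°C) or expressed CYP3A4 or CYP3A5 (10 pmol/ml, 10 min). Incubations contained 1 mM NADPH and 2 mM MgCl2 in phosphate buffer pH 7.4.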

Row | Molecule | Drug excretion [1] [%] | Drug excretion [2] [%] | Drug excretion [3] [%] | Drug excretion [4] [%] | Drug excretion [5] [%] | Drug metabolism (Liver microsome [6]) | Drug excretion [7] [%] | Drug excretion [8] [%] | Drug metabolism (Liver microsome [9]) | Drug excretion [10] [%] | Drug metabolism (Liver microsome [11]) | Drug excretion [12] [%] | Drug excretion [13] [%] | Drug metabolism (Liver microsome [14]) | Drug excretion [15] [%] | Km [16] [µM] | Vmax [16] [µmol/min]
1 | N#C[C@@H]1C[C@@H]2C[C@@H]2N1[14C](=O)[14C@@H](N)C12CC3CC(CC(O)(C3)C1)C2 | 2.39 | 1.6 | 22.05 | 74.89 | 2.86 | metabolite_not_detected | 7.22 | 1.13 | metabolite_detected | 8.46 | metabolite_not_detected | 3.26 | 68.15 | metabolite_not_detected | 1.9 | – | –
2 | Cytochrome P450 3A5 (Homo sapiens) (protein) MDLIPNLAVETWLLLAVSLVLLYLYGTRTHGLFKRLGIPGPTPLPLLGNVLSYRQGLWKFDTECYKKYGKMWGTYEGQLPVLAITDPDVIRTVLVKECYSVFTNRRSLGPVGFMKSAISLAEDEEWKRIRSLLSPTFTSGKLKEMFPIIAQYGDVLVRNLRREAEKGKPVTLKDIFGAYSMDVITGTSFGVNIDSLNNPQDPFVESTKKFLKFGFLDPLFLSIILFPFLTPVFEALNVSLFPKDTINFLSKSVNRMKKSRLNDKQKHRLDFLQLMIDSQNSKETESHKALSDLELAAQSIIFIFAGYETTSSVLSFTLYELATHPDVQQKLQKEIDAVLPNKAPPTYDAVVQMEYLDMVVNETLRLFPVAIRLERTCKKDVEINGVFIPKGSMVVIPTYALHHDPKYWTEPEEFRPERFSKKKDSIDPYIYTPFGTGPRNCIGMRFALMNMKLALIRVLQNFSFKPCKETQIPLKLDTQGLLQPEKPIVLKVDSRDGTLSGE | – | – | – | – | – | – | – | – | – | – | – | – | – | – | – | 252 | 2.4e-05
